From PubChem BioAssay
PGC1a Ac signal – raises PGC1a acetylation signal in U2OS cells | U2OS PGC1a acetylation AlphaScreen, overnight | activation, % at 15.6 µM | 350,000 tested, 0.21% active | AID 651723;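 active = every replicate reaching activation of at least 50%, whatever the mean replicate activation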;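 also: hits raise the AlphaScreen acetylation signal above neutral controls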
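System: flag-PGC1a/GCN5 U2OS cells / Input: 7000 cells/well / Compound: single test concentration per compound / Incubation: overnight compound treatment, 37 °C / Technique: AlphaScreen on lysates with anti-acetyl-lysine antibody, acceptor and donor beads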
G6PC hep suppr – hepatocyte G6PC expression change via PGC-1a acetylation activation; shares compounds with PGC1a Ac signal; primary mouse hepatocytes, G6PC mRNA qPCR, forskolin; G6PC suppression (normalized activity, % of positive control; higher = more suppression), % at 26 µM; 240 tested, under 10 active; AID 743463;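 active = dose curves showing G6PC suppression whose half-maximal dose is at most twice the top valid dose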;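 also: G6PC expression relative to GAPDH housekeeping gene as delta delta Ct; 0% = median of neutral control wells and 100% = median of positive control wells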
PCK1 hep suppr – PGC-1a acetylation activators affecting PCK1 expression in hepatocytes; shares compounds with PGC1a Ac signal; primary mouse hepatocytes, PCK1 mRNA qPCR, forskolin-stimulated; PCK1 expression decrease, unspecified at 26 µM; 230 tested, under 10 active; AID 743465;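 active = compounds lowering PCK1 expression whose fitted half-maximal concentration is at most twice the top tested dose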;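 also: values are delta delta Ct of PCK1 relative to GAPDH; higher delta delta Ct means lower PCK1 expression so positive values indicate hits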
PGC1a hep suppr – PGC-1a acetylation activator altering hepatocyte PGC-1a expression; max activity (PGC-1a expression decrease), %; primary mouse hepatocytes, PGC-1a mRNA qPCR, forskolin; top dose 26 µM; 240 tested, under 10 active; shares compounds with PGC1a Ac signal;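 active = compound lowering PGC-1a expression with fitted half-maximal concentration at most twice its top tested dose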;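 also: 0% = neutral control wells median and 100% = positive control wells median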
The depositor's hits bear a star; · = no result given; [ ] = another dose, or the depositor's remark. Not all results are given here.

SMILES	PGC1a Ac signal	G6PC hep suppr	PCK1 hep suppr	PGC1a hep suppr
COc1ccc(C2c3[nH]c4ccccc4c3C[C@H]3C(=O)N(c4ccccc4C(=O)N4CCC[C@@H]4C(=O)O)C(=O)N23)cc1 (some centres undefined)	-44	·	·	·
CCc1nnc(N/N=C/c2ccccc2Cl)n1N	-72	·	·	·
COc1ccccc1Oc1ccc2c(c1)C(=O)N(c1ccc(C)cc1)C2=O	-104	·	·	·
Cc1ccc2oc(Nc3nc(C)c(C)c(C)n3)nc2c1	-41	·	·	·
O=C(c1ccc(CN2CCOCC2)cc1)N1CCN(Cc2ccccc2)CC1	-43	·	·	·
COCCN(C)Cc1nc(C(c2ccccc2)c2ccccc2)no1	-52	·	·	·
CC(/C=N/N1CCN(Cc2ccccc2)CC1)=C\c1ccccc1	-44	·	·	·
O=C(c1cc2ccccc2o1)N1CC=C(c2ccccc2)CC1	-54	·	·	·
Cc1ccc(-c2cnc3c(c2)C(=O)N([C@@H](C)CO)C[C@@H](C)[C@H](CN(C)C)O3)cc1	-109	·	·	·
CCOc1ccc(N2CC(C(=O)Nc3ccc(S(=O)(=O)NCC4CCCO4)cc3)CC2=O)cc1 (centres undefined)	-56	·	·	·
COC(=O)c1nn(-c2ccccc2)ccc1=O	-44	·	·	·
Cc1ccc(CC(=O)Nc2nccs2)cc1	-51	·	·	·
CCOC(=O)NC(=O)CSc1nnnn1-c1ccc(C)cc1	-94	·	·	·
CCOC(=O)C(NC(=O)c1ccccc1OCC)(Nc1ncccn1)C(F)(F)F (centres undefined)	70*	·	·	·
O=C(NC1CCCC1)C(c1ccncc1)N(Cc1ccccc1F)C(=O)c1csnn1 (centres undefined)	-47	·	·	·
COC(c1ccccc1)c1nnc(CCC(=O)N(C)C(C2CC2)C2CC2)o1 (centres undefined)	-42	·	·	·
Cn1cc(-c2ccc(C(=O)NCc3cccc(Cl)c3)c3occc23)cn1	59*	-68	-9.2	64
CCCCN(CCCC)S(=O)(=O)c1ccc2oc(C(=O)N3CCOCC3)c(C)c2c1	102*	11	5.3	48
C[C@@H]1CN([C@@H](C)CO)C(=O)c2c(c3ccccc3n2C)-c2ccccc2CO[C@@H]1CN(C)C(=O)c1ccccc1	76*	22[23.5 µM]	44[23.5 µM]	169
